Measurements published in ChEMBL document CHEMBL1811759, “Synthesis and topoisomerase I inhibitory activity of a novel diazaindeno[2,1-b]phenanthrene analogue of Lamellarin D” (Bioorg Med Chem, 2011).
Activity calls are given as the source filed them. The calls are words filed in the database; no cut-off is given here.

Key:
NCI-H460 [1] = assay: Antiproliferative activity against human NCI-H460 cells after 1 hr by coulter counter analysis; assay type: functional, cell-based; conditions: NCI-H460, 1 h
In short: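 NCI-H460 NSCLC cells in RPMI-1640 + 10% foetal calf serum; log-phase cells seeded in duplicate, drug added 24 h after seeding for 1 h, then counted (Coulter counter) 72 h later. IC50 = concentration giving 50% decrease in cell growth vs untreated control.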

NCI-H460 [2] = assay: Antiproliferative activity against human NCI-H460 cells after 72 hrs by coulter counter analysis; assay type: functional, cell-based; conditions: NCI-H460, 72 h
In short: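 NCI-H460 cells grown in RPMI-1640 with 10% foetal calf serum; log-phase cells seeded in duplicate, exposed 24 h post-seeding for 72 h continuously, counted by Coulter counter at end of exposure. IC50 taken as concentration halving cell growth relative to untreated control.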

[3] = target: T1, DNA topoisomerase 1 (Homo sapiens) (UniProt P11387); assay: Stimulation of human recombinant DNA topoisomerase 1-mediated 751-bp BamHI-EcoRV fragment of SV40 DNA cleavage at 1 to 50 uM after 30 mins by polyacrylamide gel-electrophoresis
T1 sequence (whole entry): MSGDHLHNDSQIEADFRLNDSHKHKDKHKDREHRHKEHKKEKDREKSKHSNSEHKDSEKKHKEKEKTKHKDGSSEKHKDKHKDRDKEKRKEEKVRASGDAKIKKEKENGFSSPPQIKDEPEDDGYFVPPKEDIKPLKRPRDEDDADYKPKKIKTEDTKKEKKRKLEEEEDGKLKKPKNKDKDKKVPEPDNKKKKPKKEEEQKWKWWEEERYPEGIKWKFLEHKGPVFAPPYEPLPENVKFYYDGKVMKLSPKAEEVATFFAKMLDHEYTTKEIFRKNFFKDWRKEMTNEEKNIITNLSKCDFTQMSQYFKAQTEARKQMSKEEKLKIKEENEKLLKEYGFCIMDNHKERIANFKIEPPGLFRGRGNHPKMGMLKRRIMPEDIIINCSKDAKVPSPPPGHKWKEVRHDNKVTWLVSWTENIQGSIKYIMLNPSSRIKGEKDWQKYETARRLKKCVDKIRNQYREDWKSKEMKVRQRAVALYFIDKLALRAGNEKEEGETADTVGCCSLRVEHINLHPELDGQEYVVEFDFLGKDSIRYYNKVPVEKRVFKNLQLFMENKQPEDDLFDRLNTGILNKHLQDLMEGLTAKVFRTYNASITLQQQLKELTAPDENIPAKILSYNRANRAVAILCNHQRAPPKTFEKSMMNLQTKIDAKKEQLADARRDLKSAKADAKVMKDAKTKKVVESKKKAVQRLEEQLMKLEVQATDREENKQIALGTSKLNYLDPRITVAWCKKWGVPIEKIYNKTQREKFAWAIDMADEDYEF
In short: (§1)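 Gel-purified 751-bp BamHI–EcoRV SV40 DNA fragment, uniquely 3'-end labeled (10,000 cpm/sample), incubated with full-length human recombinant topoisomerase I in 10 mM Tris–HCl pH 7.6, 150 mM KCl, 5 mM MgCl2, 0.1 mM DTT, 30 min, 37 °C. Stopped with 0.5% SDS plus 0.3 mg/mL proteinase K (45 min, 42 °C); products resolved on denaturing 8% polyacrylamide/TBE gel.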

[4] = target: T1, DNA topoisomerase 1 (Homo sapiens); assay: Stimulation of human recombinant DNA topoisomerase 1-mediated 751-bp BamHI-EcoRV fragment of SV40 DNA cleavage at 100 uM after 30 mins by polyacrylamide gel-electrophoresis; in short: as §1

| Activity [3] | Activity [4] | SMILES | IC50 (NCI-H460 [1]) [µM] | IC50 (NCI-H460 [2]) [µM] |
| --- | --- | --- | --- | --- |
| – | – | COc1cc(-c2[nH]c(=O)c3[nH]c4cc(OC)c(O)cc4c3c2-c2ccc(O)c(OC)c2)ccc1O | 60.8 | – |
| Active | – | CCc1c2c(nc3ccc(O)cc13)-c1cc3c(c(=O)n1C2)COC(=O)[C@]3(O)CC | – | – |
| – | – | Cn1c2ccccc2c2cc3n(c(=O)c21)COc1ccccc1-3 | 118 | – |
| – | – | CC[C@@]1(O)C(=O)OCc2c1cc1n(c2=O)Cc2cc3c(CN(C)C)c(O)ccc3nc2-1 [TOPOTECAN] | 1.75 | 0.016 |
| inactive | – | COc1cc(-c2[nH]c(=O)c3c(c2-c2ccc(O)c(OC)c2)c2cc(OC)c(O)cc2n3Cc2ccccc2)ccc1O | 119 | – |
| – | Active | COc1cc(-c2c3n(c(=O)c4c2c2cc(OC)c(O)cc2n4C)COc2cc(O)c(OC)cc2-3)ccc1O | 4.02 | 0.35 |
| inactive | – | COc1cc(-c2[nH]c(=O)c3[nH]c4cc(O)c(OC)cc4c3c2-c2ccc(O)c(OC)c2)ccc1O | 60.8 | – |
| inactive | – | COc1cc2c3c(-c4ccc(OC(C)C)c(OC)c4)c(-c4ccc(OC(C)C)c(OC)c4)[nH]c(=O)c3n(Cc3ccccc3)c2cc1OCc1ccccc1 | > 150 | – |
| – | – | COc1cc(-c2[nH]c(=O)c3c(c2-c2ccc(OC(C)C)c(OC)c2)c2ccccc2n3C)ccc1OC(C)C | 60.8 | – |
| – | – | COc1cc(-c2[nH]c(=O)c3c(c2-c2ccc(O)c(OC)c2)c2ccccc2n3C)ccc1O | 60.8 | – |

| SMILES | Activity [3] | Activity [4] | IC50 (NCI-H460 [1]) [µM] | IC50 (NCI-H460 [2]) [µM] |
| --- | --- | --- | --- | --- |
| COc1cc(-c2c3c4cc(OC)c(O)cc4oc(=O)c3n3ccc4cc(O)c(OC)cc4c23)ccc1O [LAMELLARIN D] | Active | – | 0.066 | 0.003 |
